The values below come from ChEMBL document CHEMBL4330162, “Structure of Hierridin C, Synthesis of Hierridins B and C, and Evidence for Prevalent Alkylresorcinol Biosynthesis in Picocyanobacteria” (J Nat Prod, 2019).

Each structure is given as a SMILES string. pIC50: −log10 of the molar value. The source made the active and inactive calls. The calls are words filed in the database; no cut-off is given here.

One experiment relates to T47D. Put plainly: Cytotoxicity against human T47D cells up to 72 uM after 24 to 48 hrs by MTT assay. Type of experiment: functional, cell-based. The method in brief: (§1)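 Cells seeded at 10^4 cells cm−2 and left 24 h to adhere. Exposed 24 or 48 h to fresh medium containing compound from DMSO (1 μL per 100 μL) at final 3 and 30 μg mL−1. MTT added at 0.5 mg mL−1, formazan dissolved in DMSO, absorbance read at 550 nm. Triplicate.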
Background: Tetrazolium assays rely on reduction of a dye to a coloured formazan, in cell work by metabolically active cells.

The next experiment relates to SH-SY5Y. Kind of experiment: Cytotoxicity against human SH-SY5Y cells up to 72 uM after 24 to 48 hrs by MTT assay. Type of experiment: functional, cell-based. A digest of the protocol:
as §1

Experiment [1] deals with Plasmodium falciparum. Kind of experiment: Antimalarial activity against Plasmodium falciparum Dd2 infected in human erythrocytes after 48 hrs by SYBR Green-1 dye based assay. Type of experiment: functional, organism-based. To be noted: Dd2, 48 h. The method in brief:
(§2)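 Asexual parasites kept on human erythrocytes in RPMI 1640 with 25 mM HEPES, […] hypoxanthine and 10% AlbuMAX II, pH 7.2. Cultures held at 37 °C under 5% O2 and 3−5% CO2 in N2, and sorbitol-synchronized. SYBR Green I fluorescence read at ex 485/em 535 nm. Percent survival vs untreated; IC50 by nonlinear regression.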

In experiment [2] the test system is Plasmodium falciparum. Kind of experiment: Antimalarial activity against Plasmodium falciparum 3D7 infected in human erythrocytes after 48 hrs by SYBR Green-1 dye based assay. Type of experiment: functional, organism-based. Particulars: 3D7, 48 h. A digest of the protocol:
as §2

A further experiment has as its system MG-63. Put plainly: Cytotoxicity against human MG63 cells up to 72 uM after 24 to 48 hrs by MTT assay. Type of experiment: functional, cell-based. The method in brief:
as §1

The next experiment deals with RKO. Put plainly: Cytotoxicity against human RKO cells up to 72 uM after 24 to 48 hrs by MTT assay. Type of experiment: functional, cell-based. The method in brief: as §1
In another experiment the test system is HepG2. Put plainly: Cytotoxicity against human HepG2 cells up to 72 uM after 24 to 48 hrs by MTT assay. Type of experiment: functional, cell-based. The method in brief: as §1
Another experiment has as its system Caco-2. Put plainly: Cytotoxicity against human Caco2 cells up to 72 uM after 24 to 48 hrs by MTT assay. Type of experiment: functional, cell-based. A digest of the protocol: as §1
A further experiment has as its system HT-29. Put plainly: Cytotoxicity against human HT-29 cells up to 72 uM after 24 to 48 hrs by MTT assay. Type of experiment: functional, cell-based. A digest of the protocol:
as §1

Broadly, the pIC50 is −log10 of the IC50, conventionally taken in molar units. As for `CCCCCCCCCCCCCCCc1c(O)c(OC)cc(OC)c1Cl`, the result in the experiment on T47D, with SH-SY5Y, in the experiment on MG-63, in the experiment with RKO, in the experiment with HepG2 and in the experiment on Caco-2 was inactive. Besides, the outcome with HT-29 was inactive. The negative-log IC50 (pIC50) in the experiment on Plasmodium falciparum [1] is 5.64; with Plasmodium falciparum [2] it was 5.82.
Consider `CCCCCCCCCCCCCCCc1cc(OC)cc(OC)c1O`, for which the values for the pIC50 in the experiment with Plasmodium falciparum [1] and with Plasmodium falciparum [2] were 5.64 and 5.68, respectively.
